Rows were chosen to be rich in hits. Some 3.1% of all compounds tested hit in one or more screens of this group.
MEKK2wt PB1 HTS – raises or lowers MEK5 binding to wildtype human MEKK2 PB1 domain; Q9Y2U5; bead flow cytometry, Alexa488-MEK5 binding to MEKK2 WT; actives lie on both sides; binding response (% of control), % at 10 µM; 1.1% of 290,000 active; in the data active means binding response below about 67% or above about 130%
UBC13 polyUb – blocks human UBC13 polyubiquitin chain formation. P61088. TR-FRET. inhibition, % at 20 µM. 0.47% of 330,000 active. AID 485273; in the data active means inhibition above about 45%, passing the limit was not always enough
MEKK2 mut-MEK5 – signal of MEK5 binding to mutant human MEKK2 PB1 domain. AID 1530. percent response, % at 10 µM. bead flow cytometry, Alexa488-MEK5 binding to MEKK2 mutant. 0.35% of 290,000 active; in the data active means percent response above about 24%, passing the limit was not always enough
Apaf1 inhib – blocks human Apaf-1 apoptosome activity | inhibition, % at 20 µM | reconstituted apoptosome caspase-3 activity, DEVD-Rh110 fluorescence | 0.71% of 330,000 active; active means inhibition of at least 40% at 20 µM
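Medium: Hepes buffer, pH 7.5 / System: biochemical Apaf-1 apoptosome reconstitution / Measured by: Rh110 fluorescence, excitation 480 nm, emission 540 nm / Times: compound with Apaf-1, dATP, procaspase-3 30 min, then 50 min reaction, room temperature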
MEKK3 PB1 HTS – raises or lowers MEK5 binding to the human MEKK3 PB1 domain; binding response (% of control), % at 10 µM; bead-based flow cytometry, Alexa488-MEK5 binding to MEKK3; actives lie on both sides; 0 = blocked by unlabeled MEK5, 100 = vehicle; 1.4% of 290,000 active; AID 1529; Q99759;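 active means binding response more than 3 SD above or below the average of its plate-row segment, actives on both sides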;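 further: Alexa488 bead fluorescence after subtracting the streptavidin-only scavenger bead signal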
Target sequence (Q99759 whole entry, looked up, the tested form may be a part): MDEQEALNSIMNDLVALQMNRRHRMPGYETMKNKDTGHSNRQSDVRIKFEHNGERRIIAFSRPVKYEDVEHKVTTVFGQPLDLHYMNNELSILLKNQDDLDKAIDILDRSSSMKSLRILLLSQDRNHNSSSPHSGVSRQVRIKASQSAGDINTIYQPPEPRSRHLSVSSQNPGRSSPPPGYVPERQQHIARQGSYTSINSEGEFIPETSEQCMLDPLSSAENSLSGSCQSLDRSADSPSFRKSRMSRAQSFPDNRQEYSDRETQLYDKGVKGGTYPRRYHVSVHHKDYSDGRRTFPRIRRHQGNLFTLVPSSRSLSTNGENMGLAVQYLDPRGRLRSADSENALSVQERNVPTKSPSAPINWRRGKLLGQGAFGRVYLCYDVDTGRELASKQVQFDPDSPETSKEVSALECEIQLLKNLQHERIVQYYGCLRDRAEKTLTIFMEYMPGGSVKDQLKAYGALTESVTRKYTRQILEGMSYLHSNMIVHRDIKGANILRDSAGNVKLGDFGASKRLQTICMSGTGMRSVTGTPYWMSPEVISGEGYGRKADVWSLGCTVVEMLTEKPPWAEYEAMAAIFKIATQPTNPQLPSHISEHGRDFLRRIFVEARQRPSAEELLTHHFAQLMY
PREPL inhibitor – human PREPL enzyme inhibition | Q4J6C6 | recombinant PREPL, fluorescence polarization activity-based probe | inhibition, % at 5.96 µM | 0.68% of 320,000 active; in the data active means inhibition above about 43%
Apaf-1 inh conf2 – confirmation of Apaf-1 inhibitors | AID 504614 | shares compounds with Apaf1 inhib | 25% of 1,800 active | inhibition, % at 20 µM | reconstituted apoptosome, caspase-3 DEVD-Rh110 fluorescence;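 active means mean inhibition of at least 40% at 20 µM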
Rh110 interf inh – Rh110 signal interference in Apaf-1 inhibitor counter-screen; shares compounds with Apaf1 inhib; Rh110 fluorescence interference, quenched caspase reaction; activation (fluorescence interference), % at 20 µM; 1,800 tested, under 10 active; AID 504615;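 active means signal rise of 40% or more at 20 µM, treated as a fluorescence artifact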
Apaf1 inh interf – Apaf-1 inhibitor counter-screen fluorescence artifact | 460 tested, under 10 active | fluorescence interference counterscreen, Apaf-1 assay format | IC50, µM | shares compounds with Apaf1 inhib; call rule not given here
A number is an active result; 0 = inactive; - = not tested or not shown.

SMILES	MEKK2wt PB1 HTS	UBC13 polyUb	MEKK2 mut-MEK5	Apaf1 inhib	MEKK3 PB1 HTS	PREPL inhibitor	Apaf-1 inh conf2	Rh110 interf inh	others
O=C1c2ccccc2C(=O)c2c1oc(C(F)(F)F)c2C(=O)c1ccccc1	0	0	0	79	0	0	85	0	Apaf1 inh interf=0
CCOC(=O)Cc1csc(NC(=O)CCC(=O)O)n1	0	0	0	0	0	0	-	-
O=C(C[n+]1cc(-c2ccc(F)cc2)n2c1CCC2)Nc1nc(-c2ccc(F)cc2)cs1	0	0	0	0	0	0	-	-
NC1=Nc2cccc3cccc1c23	0	0	0	67	0	0	0	0
CC1CN(C(=O)CCC(=O)NCCCN2CCN(Cc3ccccc3)CC2)c2cc(Cl)ccc2O1 (centres undefined)	0	0	0	0	0	0	-	-
Cc1[nH]c2ccccc2c1C(C#N)(C#N)C1C(=O)c2ccccc2C1=O	0	0	0	73	0	0	45	0	Apaf1 inh interf=0
COc1ccc(S(=O)(=O)NCC2CCCN(Cc3cccc(C(C)=O)c3)C2)cc1 (centres undefined)	0	0	0	0	0	0	-	-
CCOC(=O)c1sc2nc(C3CC3)cc(-c3ccc(F)cc3)c2c1N	0	0	0	0	0	0	-	-
NC1(C#Cc2ccc3oc(=O)c(-n4cc(-c5ccsc5)nn4)cc3c2)CCCCC1	-	0	-	47.7	-	0	0	0
Oc1cc(Nc2ccccc2)cc2cccnc12	-	0	-	0	-	0	-	-
CCN(CC)C(=O)Cn1c(=O)n(CC(=O)N2CCCCC2)c(=O)c2sccc21	0	0	0	0	0	0	-	-
Nc1ccccc1C(=O)NNC(=O)C(=O)/C=C(\O)c1ccccc1	0	0	0	0	0	0	-	-
CCOC(=O)c1c(N)n(-c2ccc(N)cc2)c2nc3ccccc3nc12	0	0	0	0	0	0	-	-
Cc1ccc(NC2=C(NCCO)C(=O)c3ccccc3C2=O)cc1	0	0	0	78.1	0	0	61.2	0	Apaf1 inh interf=0
Cc1cccc(NC(=O)CN2CCN(C(=O)c3oc4c(Cl)cccc4c3C)CC2)c1C	-	0	-	69.9	-	0	0	0
CCC1CCc2sc(C(=O)NCC(c3ccccc3OC)N3CCCC3)cc2C1 (centres undefined)	-	0	-	49.3	-	0	0	0
Nc1c(N2CCCC2)cc(Cl)c2nonc12	0	0	0	96	0	0	75	0	Apaf1 inh interf=0
CSc1ccc(CN(C)C(=O)c2cccc(S(=O)(=O)NCc3ccccc3)c2)cc1	0	0	0	67	0	0	0	0
Cc1cc([N+](=O)[O-])ccc1NC(=O)CCC(=O)N1CCCC1	0	0	0	0	0	0	-	-
Cc1[nH]c2ccccc2c1CC#N	0	0	0	0	0	0	-	-
COc1ccc(-c2csc3ncnc(N4CCN(c5ccc(OC)cc5)CC4)c23)cc1	0	0	0	0	0	0	-	-
Cc1cc(N(CCO)CCO)ccc1N=Nc1cc(F)ccc1F	0	0	0	40	0	0	0	0
C=CCN(c1ccccc1)S(=O)(=O)c1cccc(C(=O)NC2CCN(Cc3ccccc3)CC2)c1	-	0	-	0	-	0	-	-
CCn1c2ccccc2c2c3ncc4cccn4c3ccc21	0	0	0	61.7	0	0	0	0
CCN(CC)c1ccc(S(=O)(=O)N2CCOCC2)cc1NC(=O)COC(=O)c1cccnc1SC	-	0	-	0	-	0	-	-
CC(=O)N(C1=C(N)C(=O)c2ccccc2C1=O)c1ccccc1	0	0	0	67.4	0	0	81.3	0	Apaf1 inh interf=0
CCCc1ccc2oc(C(=O)NCCc3cnn(C)c3)c(C)c2c1	0	0	0	0	0	0	-	-
